≈ marks a conversion by molar mass, not a printed value.
Experiments:
[1] = test system: Staphylococcus aureus; assay: Antibacterial activity against vancomycin-resistant Staphylococcus aureus ARC 3186 after 18 to 24 hrs by CLSI broth microdilution method; assay type: functional
In short: (§1)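 CLSI broth microdilution in Mueller Hinton Broth 2. Inocula prepared from blood agar plates grown at 35 °C for 18–24 h. Compound in DMSO, 2% DMSO final, 11 doubling dilutions from 64 to 0.06 μg/mL. Plates read at 620 nm.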

[2] = target: T1, Voltage-gated inwardly rectifying potassium channel KCNH2 (Homo sapiens, UniProt Q12809); assay: Displacement of [3H]-astemizole from human ERG expressed in HEK293 cells after 60 mins by liquid scintillation counter; assay type: cell-based
[3] = target: T1, Voltage-gated inwardly rectifying potassium channel KCNH2; assay: Inhibition of human ERG by Ionworks assay
[4] = Dissociation constant, pKa of the compound by pH metric assay; assay type: physicochemical
In short: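 pH-metric titration on an automated titrator, run in triplicate. Accuracy about 0.02 log units.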

[5] = Octanol-phosphate buffer partition coefficient, log D of the compound at pH 7.4 by shake flask method; assay type: physicochemical
In short: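 Shake-flask partition between n-octanol and 10 mM phosphate buffer at pH 7.4. Shaken 1 h at 1200 rpm to reach equilibrium. Phases analysed by LC/UV, with MS for mass confirmation.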

[6] = Inhibition of Escherichia coli DNA topoisomerase 4 subunit ParC/DNA topoisomerase 4 subunit ParE ATPase activity after 24 hrs by malachite green staining-based colorimetric assay
[7] = Fraction unbound in human plasma at 10 uM by equilibrium dialysis method; assay type: ADME, cell-free
In short: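 Equilibrium dialysis. Compound at 10 μM in the plasma (donor) chamber against phosphate buffer, rotated at 37 °C for 16 h. Drug in the plasma and buffer samples quantified by LC-MS/MS after methanol protein precipitation with internal standard. Standard curve 10 nM to 10 μM.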

[8] = test system: Escherichia coli; assay: Antibacterial activity against Escherichia coli W3110 after 18 to 24 hrs by CLSI broth microdilution method; assay type: functional
[9] = test system: Pseudomonas aeruginosa; assay: Antibacterial activity against Pseudomonas aeruginosa PAO1 after 18 to 24 hrs by CLSI broth microdilution method; assay type: functional
[10] = test system: Streptococcus pneumoniae; assay: Antibacterial activity against penicillin-susceptible Streptococcus pneumoniae D39 after 18 to 24 hrs by CLSI broth microdilution method; assay type: functional
[11] = test system: Staphylococcus aureus; assay: Antibacterial activity against methicillin-susceptible Staphylococcus aureus after 18 to 24 hrs by CLSI broth microdilution method; assay type: functional
[12] = test system: Staphylococcus aureus; assay: Antibacterial activity against linezolid-resistant Staphylococcus aureus ARC 3583 after 18 to 24 hrs by CLSI broth microdilution method; assay type: functional; in short: as §1

T1 sequence (Q12809 whole entry): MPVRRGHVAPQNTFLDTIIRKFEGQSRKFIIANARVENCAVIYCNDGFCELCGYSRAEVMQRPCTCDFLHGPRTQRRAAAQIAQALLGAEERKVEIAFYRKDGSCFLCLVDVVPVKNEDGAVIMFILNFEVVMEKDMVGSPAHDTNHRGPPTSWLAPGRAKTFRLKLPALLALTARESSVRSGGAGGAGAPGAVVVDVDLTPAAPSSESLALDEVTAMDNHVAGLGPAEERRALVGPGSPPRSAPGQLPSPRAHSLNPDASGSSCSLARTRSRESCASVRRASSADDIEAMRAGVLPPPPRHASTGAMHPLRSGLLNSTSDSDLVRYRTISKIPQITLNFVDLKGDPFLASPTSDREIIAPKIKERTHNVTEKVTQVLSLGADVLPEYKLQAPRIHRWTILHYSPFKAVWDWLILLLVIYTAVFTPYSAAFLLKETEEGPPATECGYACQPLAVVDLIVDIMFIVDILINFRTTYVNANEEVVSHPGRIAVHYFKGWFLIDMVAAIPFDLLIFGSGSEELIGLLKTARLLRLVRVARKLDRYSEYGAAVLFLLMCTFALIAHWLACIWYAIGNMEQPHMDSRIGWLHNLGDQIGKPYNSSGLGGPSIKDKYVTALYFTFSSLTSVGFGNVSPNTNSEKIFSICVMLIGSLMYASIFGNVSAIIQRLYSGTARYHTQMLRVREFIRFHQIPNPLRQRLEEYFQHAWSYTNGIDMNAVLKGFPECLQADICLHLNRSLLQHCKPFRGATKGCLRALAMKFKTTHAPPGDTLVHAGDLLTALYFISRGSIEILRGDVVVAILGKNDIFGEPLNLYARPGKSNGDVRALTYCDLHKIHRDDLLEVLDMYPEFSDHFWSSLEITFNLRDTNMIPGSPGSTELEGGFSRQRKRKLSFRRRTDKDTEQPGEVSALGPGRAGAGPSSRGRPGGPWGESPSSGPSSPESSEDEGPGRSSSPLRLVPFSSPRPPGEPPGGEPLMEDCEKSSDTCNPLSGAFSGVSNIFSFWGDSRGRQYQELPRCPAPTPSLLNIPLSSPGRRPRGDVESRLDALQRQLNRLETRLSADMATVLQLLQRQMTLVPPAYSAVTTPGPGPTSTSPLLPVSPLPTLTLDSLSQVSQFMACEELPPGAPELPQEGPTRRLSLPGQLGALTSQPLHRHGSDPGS

SMILES	pKa [4]	logD [5]	IC50 [6]	fraction unbound at 10 µM [7]	MIC [8]	MIC [9]	MIC [10]	MIC [11]	MIC [1]	IC50 [2]	IC50 [3]	MIC [12]
CN[C@H](CC(C)C)C(=O)N[C@H]1C(=O)N[C@@H](CC(N)=O)C(=O)N[C@H]2C(=O)N[C@H]3C(=O)N[C@H](C(=O)N[C@H](C(=O)O)c4cc(O)cc(O)c4-c4cc3ccc4O)[C@H](O)c3ccc(c(Cl)c3)Oc3cc2cc(c3O[C@@H]2O[C@H](CO)[C@@H](O)[C@H](O)[C@H]2O[C@H]2C[C@](C)(N)[C@H](O)[C@H](C)O2)Oc2ccc(cc2Cl)[C@H]1O [VANCOMYCIN]	–	–	–	–	–	–	–	–	> 64 µg/mL	–	–	–
N#Cc1ccc2ccc(=O)n(CCN3CC[C@H](NCc4cc5c(cn4)OCCO5)[C@@H](F)C3)c2c1 (single isomer, unassigned; enantiomer B)	6.66	1.53	16 nM	0.09	8 µg/mL (≈ 17.3 µM)	> 8 µg/mL	0.25 µg/mL (≈ 0.539 µM)	0.13 µg/mL (≈ 0.28 µM)	–	57000 nM	122000 nM	–
COc1ccc2ncc(=O)n(CCN3CC[C@H](NCc4ccc5c(n4)NC(=O)CO5)[C@@H](F)C3)c2c1 (single isomer, unassigned; enantiomer B)	6.86	1.38	< 9 nM	0.04	0.5 µg/mL (≈ 1.04 µM)	4 µg/mL (≈ 8.29 µM)	0.06 µg/mL (≈ 0.124 µM)	< 0.01 µg/mL	–	–	–	–
CO[C@H]1CN(CCn2c(=O)ccc3ccc(C#N)cc32)CC[C@H]1NCc1ccc2c(n1)NC(=O)CO2	–	0.32	28 nM	0.5	1 µg/mL (≈ 2.05 µM)	8 µg/mL (≈ 16.4 µM)	0.5 µg/mL (≈ 1.02 µM)	0.13 µg/mL (≈ 0.266 µM)	–	–	–	–
COc1ccc2ncc(=O)n(CCN3CC[C@@H](NCc4ccc5c(n4)NC(=O)CO5)[C@H](OC)C3)c2c1 (single isomer, unassigned; enantiomer 1)	7.45	–	45 nM	0.18	1 µg/mL (≈ 2.02 µM)	8 µg/mL (≈ 16.2 µM)	0.13 µg/mL (≈ 0.263 µM)	0.03 µg/mL (≈ 0.0607 µM)	–	–	27000 nM	–
N#Cc1ccc2ccc(=O)n(CCN3CC[C@@H](NCc4ccc5c(n4)NC(=O)CO5)[C@@H](O)C3)c2c1	–	0.1	15 nM	0.18	0.5 µg/mL (≈ 1.05 µM)	2 µg/mL (≈ 4.21 µM)	–	0.5 µg/mL (≈ 1.05 µM)	–	–	–	–
COc1ccc2ncc(=O)n(CCN3CC[C@@H](NCc4ccc5c(n4)NC(=O)CO5)[C@@H](F)C3)c2c1	–	0.83	–	0.25	0.5 µg/mL (≈ 1.04 µM)	8 µg/mL (≈ 16.6 µM)	0.13 µg/mL (≈ 0.269 µM)	0.03 µg/mL (≈ 0.0622 µM)	–	–	–	–
CC(=O)NC[C@H]1CN(c2ccc(N3CCOCC3)c(F)c2)C(=O)O1 [LINEZOLID]	–	–	–	–	–	–	–	–	1 µg/mL (≈ 2.96 µM)	–	–	16 µg/mL (≈ 47.4 µM)
CO[C@@H]1CN(CCn2c(=O)ccc3ccc(C#N)cc32)CC[C@H]1NCc1ccc2c(n1)NC(=O)CO2 (single isomer, unassigned; enantiomer 1)	7.53	0.81	35 nM	0.27	2 µg/mL (≈ 4.09 µM)	> 8 µg/mL	0.25 µg/mL (≈ 0.512 µM)	0.13 µg/mL (≈ 0.266 µM)	–	–	–	–
N#Cc1ccc2ccc(=O)n(CCN3CC[C@H](NCc4ccc5c(n4)NC(=O)CO5)[C@H](O)C3)c2c1	–	0.11	17 nM	0.21	0.5 µg/mL (≈ 1.05 µM)	2 µg/mL (≈ 4.21 µM)	–	0.25 µg/mL (≈ 0.527 µM)	–	–	–	–
CO[C@H]1CN(CCn2c(=O)ccc3ccc(C#N)cc32)CC[C@@H]1NCc1cc2c(cn1)OCCO2 (single isomer, unassigned; enantiomer 1)	7.25	1.07	96 nM	0.13	8 µg/mL (≈ 16.8 µM)	> 8 µg/mL	0.5 µg/mL (≈ 1.05 µM)	0.25 µg/mL (≈ 0.526 µM)	–	–	176000 nM	–
COc1ccc2ncc(=O)n(CCN3CC[C@@H](NCc4ccc5c(n4)NC(=O)CO5)[C@@H](OC)C3)c2c1	8.17	–	76 nM	0.28	1 µg/mL (≈ 2.02 µM)	4 µg/mL (≈ 8.09 µM)	0.25 µg/mL (≈ 0.506 µM)	0.06 µg/mL (≈ 0.121 µM)	–	–	88000 nM	–
N#Cc1ccc2ccc(=O)n(CCN3CC[C@@H](NCc4cc5c(cn4)OCCO5)[C@@H](F)C3)c2c1	–	0.97	60 nM	0.2	4 µg/mL (≈ 8.63 µM)	> 8 µg/mL	0.13 µg/mL (≈ 0.28 µM)	0.13 µg/mL (≈ 0.28 µM)	–	> 200000 nM	199000 nM	–
COc1ccc2ncc(=O)n(CCN3CC[C@H](NCc4ccc5c(n4)NC(=O)CO5)[C@H](F)C3)c2c1	–	–	–	–	0.5 µg/mL (≈ 1.04 µM)	8 µg/mL (≈ 16.6 µM)	0.13 µg/mL (≈ 0.269 µM)	0.03 µg/mL (≈ 0.0622 µM)	–	–	–	–

The next lines start with results.

pKa [4]	logD [5]	IC50 [6]	fraction unbound at 10 µM [7]	MIC [8]	MIC [9]	MIC [10]	MIC [11]	SMILES	MIC [1]	IC50 [2]	IC50 [3]	MIC [12]
6.46	1.68	26 nM	0.09	8 µg/mL (≈ 17 µM)	> 8 µg/mL	0.13 µg/mL (≈ 0.277 µM)	0.06 µg/mL (≈ 0.128 µM)	COc1ccc2ncc(=O)n(CCN3CC[C@H](NCc4cc5c(cn4)OCCO5)[C@@H](F)C3)c2c1 (single isomer, unassigned; enantiomer B)	–	–	–	–
7.97	–	6 nM	0.14	1 µg/mL (≈ 2.14 µM)	> 8 µg/mL	–	0.06 µg/mL (≈ 0.128 µM)	COc1ccc2ncc(=O)n(CCN3CC[C@@H](NCc4cc5c(cn4)OCCO5)[C@@H](O)C3)c2c1	–	–	–	–
8	0.46	25 nM	0.19	1 µg/mL (≈ 2.17 µM)	> 8 µg/mL	–	0.06 µg/mL (≈ 0.13 µM)	N#Cc1ccc2ccc(=O)n(CCN3CC[C@H](NCc4cc5c(cn4)OCCO5)[C@H](O)C3)c2c1	–	–	156000 nM	–
–	–	5 nM	0.19	0.5 µg/mL (≈ 1.07 µM)	8 µg/mL (≈ 17.1 µM)	–	0.03 µg/mL (≈ 0.0642 µM)	COc1ccc2ncc(=O)n(CCN3CC[C@H](NCc4cc5c(cn4)OCCO5)[C@H](O)C3)c2c1	–	–	–	–
8.01	0.9	76 nM	0.33	4 µg/mL (≈ 8.31 µM)	> 8 µg/mL	0.13 µg/mL (≈ 0.27 µM)	0.06 µg/mL (≈ 0.125 µM)	COc1ccc2ncc(=O)n(CCN3CC[C@@H](NCc4cc5c(cn4)OCCO5)[C@@H](OC)C3)c2c1	–	–	75000 nM	–
–	0.45	41 nM	0.24	1 µg/mL (≈ 2.17 µM)	> 8 µg/mL	–	0.06 µg/mL (≈ 0.13 µM)	N#Cc1ccc2ccc(=O)n(CCN3CC[C@@H](NCc4cc5c(cn4)OCCO5)[C@@H](O)C3)c2c1	–	–	117000 nM	–
–	0.39	17 nM	0.14	0.25 µg/mL (≈ 0.52 µM)	2 µg/mL (≈ 4.16 µM)	–	0.06 µg/mL (≈ 0.125 µM)	COc1ccc2ncc(=O)n(CCN3CC[C@H](NCc4ccc5c(n4)NC(=O)CO5)[C@H](O)C3)c2c1	–	–	172000 nM	–
–	0.37	23 nM	0.05	0.25 µg/mL (≈ 0.52 µM)	2 µg/mL (≈ 4.16 µM)	–	0.13 µg/mL (≈ 0.271 µM)	COc1ccc2ncc(=O)n(CCN3CC[C@@H](NCc4ccc5c(n4)NC(=O)CO5)[C@@H](O)C3)c2c1	–	–	152000 nM	–
7.99	0.63	55 nM	0.54	4 µg/mL (≈ 8.41 µM)	> 8 µg/mL	0.13 µg/mL (≈ 0.273 µM)	0.13 µg/mL (≈ 0.273 µM)	CO[C@H]1CN(CCn2c(=O)ccc3ccc(C#N)cc32)CC[C@H]1NCc1cc2c(cn1)OCCO2	–	–	174000 nM	–
7.4	–	3 nM	0.18	2 µg/mL (≈ 4.28 µM)	> 8 µg/mL	0.06 µg/mL (≈ 0.128 µM)	0.06 µg/mL (≈ 0.128 µM)	COc1ccc2ncc(=O)n(CCN3CC[C@@H](NCc4cc5c(cn4)OCCO5)[C@H](O)C3)c2c1 (single isomer, unassigned; enantiomer B)	–	–	–	–
7	1.27	113 nM	0.11	8 µg/mL (≈ 16.6 µM)	> 8 µg/mL	0.25 µg/mL (≈ 0.519 µM)	0.25 µg/mL (≈ 0.519 µM)	COc1ccc2ncc(=O)n(CCN3CC[C@H](NCc4cc5c(cn4)OCCO5)[C@@H](OC)C3)c2c1 (single isomer, unassigned; enantiomer 1)	–	–	93000 nM	–

From ChEMBL document CHEMBL2163267, “Novel N-linked aminopiperidine inhibitors of bacterial topoisomerase type II with reduced pK(a): antibacterial agents with an improved safety profile” (J Med Chem, 2012)
